Bioassay records (PubChem)
In the library only some 3.4% were active in any assay of this set; here they are far more common.
TRPML3 agonist – human TRPML3 channel agonists, primary screen, cell-based, HEK293 TRPML3-YFP, Fluo-8 calcium fluorescence, 3 µM; activation, % at 3 µM; Mucolipin-3 (Homo sapiens), Q8TDD5; 220,000 compounds, 0.29% hits; AID 1448, 2008; 100% = the carbachol control signal;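 active = activation above its plate's cutoff, the mean activation of the plate's test wells plus 3 SD, cut at about 12% in these data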;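 note: 0% = DMSO only wells and 100% = carbachol wells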
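system = HEK293 cells stably carrying human TRPML3-YFP | doses = one concentration, 3 µM nominal, 0.3% DMSO | timing = dye loading 1 h 37 °C then 30 min ambient, 125 s read | detection = Fluo-8 calcium dye fluorescence, ex 470-495, em 515-575 nm | benchmarks = high control carbachol 87 µM, low control DMSO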
TAAR1 ag – human TAAR1 agonists, primary screen, Fluo-8 calcium fluorescence, CHO RD-HGA16 cells; activation, % at 3 µM; Trace amine-associated receptor 1 (Homo sapiens), Q96RJ0; vehicle wells 0%, saturating PEA agonist 100%; 360,000 compounds, 0.99% hits;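 active = activation above the mean activation of all test compounds in the run plus 3 SD, cut at about 38% in these data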
Target sequence (Q96RJ0 whole entry, looked up): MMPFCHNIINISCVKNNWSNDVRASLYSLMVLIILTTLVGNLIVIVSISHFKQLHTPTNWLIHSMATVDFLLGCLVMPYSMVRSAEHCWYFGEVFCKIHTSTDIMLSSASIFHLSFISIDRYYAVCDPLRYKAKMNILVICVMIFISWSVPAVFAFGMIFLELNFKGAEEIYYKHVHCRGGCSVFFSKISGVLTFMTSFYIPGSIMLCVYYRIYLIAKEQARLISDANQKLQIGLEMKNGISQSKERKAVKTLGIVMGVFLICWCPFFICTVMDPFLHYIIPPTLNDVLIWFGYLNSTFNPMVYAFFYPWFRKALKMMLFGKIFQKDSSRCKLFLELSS
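System: CHO RD-HGA16 cells carrying human TAAR1 plus Gα16; Incubation: 17-24 h seeding, 75 min 37 °C dye, 30 min RT; Measured by: Fluo-8 fluorescence, 5 s baseline then 140 s kinetic read; Control set: DMSO and PEA EC100; Replication: single well for each compound.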
GPR7 antag – GPR7 receptor antagonists, primary screen, cell-based, fluorescence, single concentration | GPR7-expressing cells, fluorescence antagonist assay | inhibition, % at 4.4 µM | 290,000 compounds, 1.1% hits; in the data active = inhibition above about 16%, passing the limit was not always enough;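 note: cells stimulated with the agonist NPW; 0% = agonist with vehicle and 100% = vehicle without agonist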
Target sequence (P48145 whole entry, looked up): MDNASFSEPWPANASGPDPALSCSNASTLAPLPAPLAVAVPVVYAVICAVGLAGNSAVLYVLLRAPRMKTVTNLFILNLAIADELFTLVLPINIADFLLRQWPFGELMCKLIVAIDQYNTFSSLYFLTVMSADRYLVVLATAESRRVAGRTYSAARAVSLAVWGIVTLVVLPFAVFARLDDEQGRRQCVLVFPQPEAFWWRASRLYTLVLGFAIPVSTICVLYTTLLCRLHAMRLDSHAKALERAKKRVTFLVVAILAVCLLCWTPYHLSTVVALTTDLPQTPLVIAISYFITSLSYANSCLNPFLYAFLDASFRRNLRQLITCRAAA
zfTRPN1 agonist – zebrafish TRPN1 channel agonists, primary screen, cell-based, HEK293, calcium fluorescence. activation, % at 3 µM. AID 1424, 2008. transient receptor potential cation channel N1 (TRPN1/NompC), Danio rerio. 220,000 compounds, 0.18% hits. HEK293 zebrafish TRPN1-YFP, Fluo-8 calcium fluorescence; 100% = response to 87 µM carbachol;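 active = activation above its plate's cutoff, the mean activation of test wells on that plate plus 3 SD, cut at about 19% in these data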;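 note: 0% = DMSO alone and 100% = 87 µM carbachol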
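Material: zebrafish TRPN1-YFP in HEK293 cells. Doses: one dose of 3 µM, 0.3% DMSO. Incubation: dye 1 h 37 °C plus 30 min RT. Measured by: intracellular calcium fluorescence with Fluo-8.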
TAAR1 antag – human TAAR1 antagonists, primary screen, Fluo-8 calcium fluorescence, CHO RD-HGA16 cells | antagonist | 360,000 compounds, 1.5% hits | inhibition, % at 3 µM | Trace amine-associated receptor 1 (Homo sapiens), Q96RJ0;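 active = inhibition above a per-plate cutoff, the mean inhibition of test compounds on that plate plus 3 SD, cut at about 49% in these data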;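 note: 0% = DMSO plus EC80 beta-PEA response and 100% = DMSO alone without agonist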
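Test system: hTAAR1-expressing CHO RD-HGA16 cells, Gα16-coupled; Probe or stimulus: EC80 β-phenethylamine stimulus; Compound dosing: single nominal final test compound concentration of 3 µM; Timing: 140 s kinetic read after compound, 140 s after agonist; Signal: Fluo-8 calcium-sensitive fluorescence; Measure: % inhibition of agonist calcium response; Controls: DMSO and EC80 PEA controls.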
LANA-H2A inh – blockers of LANA interaction with H2A/H2B – biochemical, FP readout, HTS, primary screen; Protein LANA1 (Human herpesvirus 8 type P (isolate GK18)), Q9QR71; cell-free LANA-H2A/H2B peptide, fluorescence polarization; inhibition, % (no concentration beside the values); 320,000 compounds, 0.6% hits; in the data active = inhibition mostly above about 10%, no sharp cut-off; inactive = mostly below about 6.7%
* hit, by the source's call; / = not tested or not shown; + = active, no number; ! = not confirmed by another sample.

SMILES	TRPML3 agonist	TAAR1 ag	GPR7 antag	zfTRPN1 agonist	TAAR1 antag	LANA-H2A inh
CC(C)C[C@H](NS(=O)(=O)c1ccc(F)cc1F)C(=O)N1CCC[C@H]1C(=O)NCc1ccccc1	/	0	/	/	1	/
O=C(NCc1ccccc1)Nc1cccn(Cc2ccccc2)c1=O	0	-2	-3	1	-5	-1
Cc1cc(=O)[nH]c(N)n1	1	2	-5	-1	-11	13*
CC(C)(C)[C@H]1COC(=O)[C@@H](Cc2ccc(F)cc2)CC/C=C/C[C@@H](CC(=O)N[C@@H](CO)Cc2ccccc2)C(=O)N1	/	19	/	/	52*	-2
O=C(C1CCCN(S(=O)(=O)c2cccc3nonc23)C1)N1CCN(c2ccccc2Cl)CC1 (stereo not given)	-1	8	-4	1	24	/
Cc1ccc(C(=O)N2CCC[C@@H]2C(=O)N2CCC[C@@H]2C(=O)NCc2ccccc2)cc1	/	-1	/	/	-14	/
O=C(CCCCC(=O)NN=Cc1ccccc1O)NN=Cc1ccccc1O	/	44*	/	/	54*	/
CN(CC(=O)Nc1ccc(F)cc1)C(=O)c1cn(-c2ccccc2)nc1-c1cccs1	/	17	/	/	51*	-21
CC1CCC(C(C)C)C(OC(=O)Cn2c(-c3ccc(F)cc3)[n+](C)c3ccccc32)C1 (stereo not given)	-1	3	54*	-3	-2	/
Cc1cc(N)n2ncc(-c3ccccc3)c2n1	0	9	-6	0	5	-3
CCOc1ccc(NS(=O)(=O)c2ccc(C(=O)N3CCCCCC3)cc2)cc1	/	47*	/	/	29	/
O=C(N/N=C\c1ccc(COc2ccc([N+](=O)[O-])cc2)o1)c1ccc(Cl)cc1	1	3	4	1	37	-6
O=C(C[n+]1ccc(/C=C/c2ccccc2)cc1)c1ccc2c(c1)OCCO2	0	44*	-4	-1	-6	-5
CC1Cc2ccccc2N1C(=O)CSc1nc2c(c(=O)n(C)c(=O)n2C)n1Cc1ccccc1 (stereo not given)	0	17	-15	0	52*	3
NC(=O)c1nn(CC(=O)Nc2cccc(S(=O)(=O)N3CCCC3)c2)c(=O)c2ccccc12	/	10	/	/	-6	-1
CCN(CC(=O)Nc1ccc(OC)cc1)C(=O)c1cc(-c2cccs2)nn1-c1ccccc1	/	10	/	/	62*	-1
Cc1cc(S(=O)(=O)Nc2ccc(C(=O)NCC3(N4CCCCC4)CCCCC3)cc2)ccc1F	/	1	/	/	2	0
O=C(Cc1ccc(NC(=O)C2CCN(C(=O)C3CCCC3)CC2)cc1)Nc1cccc(C(=O)N2CCCCC2)c1	/	0	/	/	2	/
NC(=O)NN=C1CCC(O)CC1CC(=O)O (stereo not given)	/	1	/	/	-5	/
CN(C1CCCCC1)S(=O)(=O)c1ccc(NC(=O)CCC(=O)O)cc1	0	1	2	1	0	-4
O=C(NC(Nc1nc2ccc([N+](=O)[O-])cc2s1)(C(F)(F)F)C(F)(F)F)c1ccccc1Cl	23*	7	43*	23*	55*	3
CSc1ccccc1OCc1cc(C(=O)NC2CCc3ccccc32)no1 (stereo not given)	/	1	-11	/	-6	-10
CC1=CC(=O)C=C(C)C1=NOS(=O)(=O)c1ccccc1	7	19	40*	4	52*	/
Cc1ccc(C(=O)N(CC(=O)Nc2sc(C)c(C)c2C(N)=O)C2CCCC2)cc1	/	11	3	/	51*	-3
CC1(C)CC(=O)C=C(c2ccccc2-c2ccc3c(c2)OCO3)C1=O	/	-1	/	/	-2	/
SMILES	TRPML3 agonist	TAAR1 ag	GPR7 antag	zfTRPN1 agonist	TAAR1 antag	LANA-H2A inh
CC1=CC(C)(C)N(C(=O)c2ccccc2)c2ccccc21	0	26	-8	-1	12	2
Cc1nc(N2CCc3ccccc3C2)[nH]c(=O)c1Cc1ccccc1	1	19	-13	0	5	11*
O=C(Cc1ccc(F)cc1)NC1CCCCCC1	/	0	-17	/	-1	-8
O=C(/C=C(\Nc1cccc(OC(F)F)c1)c1ccccc1)c1ccccc1	/	0	/	/	31	/
COC(=O)[C@@]12C[C@@H](CC(=O)NCc3cccc(C(F)(F)F)c3)C(=O)N(CCc3ccc(OC)c(OC)c3)C1=CCC(C)(C)C2	/	8	/	/	58*	/
O=C(CCSc1nnc(-c2ccco2)o1)Nc1ccc(Cl)cc1	1	41*	0	0	-19	-2
COC(=O)CCNC(=O)CCc1ccc(S(=O)(=O)N2CCCCCC2)cc1	/	1	/	/	5	-238
CCCCc1c(-c2ccccc2OC)ncn1Cc1cc(F)ccc1F	/	4	/	/	13	/
O=C(NCc1cc2ccccc2[nH]1)C1CCC(=O)N(CCCN2CCCC2=O)C1 (stereo not given)	/	-1	-6	/	-12	5
COc1ccc(NC(=O)c2cccc(NC(=O)c3ccccc3)c2)cc1	/	6	12	/	23	1
Cc1cc(C)cc(S(=O)(=O)c2cnc3ccccc3n2)c1	0	-1	1	-2	8	14*
O=C(Nc1ccc(N2CCOCC2)c(Cl)c1)c1ccc(Br)o1	1	18	-8	3	60*	9
O=C(CCNC(=O)c1ccc(Br)cc1)NC1CCCc2ccccc21 (stereo not given)	/	1	/	/	6	-1
Cc1ccc(Cn2c(CCNc3nc(-c4ccc(Cl)c([N+](=O)[O-])c4)cs3)nc3cc(C(=O)NCCCO)ccc32)cc1	/	8	/	/	55*	-1
CCCCN1C(=O)C(=O)c2cc(Cl)ccc21	/	0	/	/	32	+
CCN(C[C@H]1N[C@@](CC)(C(=O)OC)[C@H]2C(=O)N(Cc3ccccc3)C(=O)[C@@H]12)S(=O)(=O)c1ccc(C)cc1	/	2	/	/	30	+
COc1cc(OC)cc(C(=O)Nc2ccc(C(=O)Nc3ccccc3OC)cc2)c1	/	11	/	/	56*	-3
CCOc1ccc(-c2c(C(=O)N/N=C/c3c[nH]c4ccccc34)nnn2-c2nonc2N)cc1	/	4	8	/	53*	0
